A selection: hits, their analogues and other compounds. The true share with any hit is near 4%.
OX1R antag-1: blocks the human orexin 1 receptor | O43613 | OX1R-expressing cells, FRET antagonist read-out | inhibition, % at 6.6 µM | 1.8% of 330,000 active; in the data active means inhibition mostly above about 38%, no sharp cut-off; inactive means mostly below about 40%;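 further: 0% = agonist challenge alone and 100% = reference antagonist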
NTR1 agonist: activates human neurotensin receptor 1; NTR1-U2OS beta-arrestin-GFP spot imaging, agonist mode; activation, % at 20 µM; 0.17% of 330,000 active; P30989; AID 493036;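 active means activation at or above 40% of the spot to cytoplasm intensity ratio, with at least 20 cells analyzed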;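 further: 0% = DMSO without peptide and 100% = 100 nM NTR1 peptide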
Target sequence (P30989 whole entry, looked up): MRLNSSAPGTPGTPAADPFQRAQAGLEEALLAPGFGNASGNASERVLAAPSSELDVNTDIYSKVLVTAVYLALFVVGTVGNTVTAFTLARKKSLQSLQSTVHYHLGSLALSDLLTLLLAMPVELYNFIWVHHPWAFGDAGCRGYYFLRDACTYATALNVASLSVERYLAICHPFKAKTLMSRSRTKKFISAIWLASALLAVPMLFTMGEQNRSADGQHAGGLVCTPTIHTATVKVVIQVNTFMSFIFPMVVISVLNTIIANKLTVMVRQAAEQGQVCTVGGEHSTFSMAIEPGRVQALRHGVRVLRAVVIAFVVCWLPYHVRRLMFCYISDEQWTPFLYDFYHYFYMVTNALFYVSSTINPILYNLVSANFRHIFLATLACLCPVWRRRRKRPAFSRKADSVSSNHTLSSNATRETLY
OX1R antag-2: antagonists of human orexin 1 receptor; O43613; CHO/OX1R cells, Fluo-8 calcium fluorescence, orexin A; inhibition, % at 5 µM; 0.43% of 330,000 active; AID 434989;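 active means inhibition above its plate's threshold, mean inhibition of all tested compounds on the plate plus 3 SD, cut at about 37% in these data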;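 further: 0% = orexin A challenge wells and 100% = SB-334867-A antagonist wells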
TAAR1 antagonist: antagonists of human TAAR1; 1.5% of 360,000 active; CHO RD-HGA16 TAAR1, Fluo-8 calcium fluorescence, antagonist; inhibition, % at 3 µM; AID 624466; Q96RJ0;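 active means inhibition above a per-plate cutoff, the mean inhibition of test compounds on that plate plus 3 SD, cut at about 49% in these data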;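 further: 0% = DMSO plus EC80 beta-PEA response and 100% = DMSO alone without agonist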
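Test system: CHO RD-HGA16 cells bearing hTAAR1 | Reagent: β-PEA, EC80 | Compound dosing: 3 µM, single point | Schedule: Dye loading 75 min at 37 °C, then 30 min room temperature | Signal: Calcium fluorescence with Fluo-8 | Evaluation: Percent inhibition of PEA-evoked calcium signal, max/basal emission ratio | Control set: DMSO-only wells and EC80 β-PEA-stimulated wells | Repeats: Singlicate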
CHO parental Ca: counter-screen: ATP calcium response change in parental CHO cells | inhibition, % at 5.6 µM | parental CHO-K1, ATP-induced calcium, Fluo-8 fluorescence | 0.63% of 330,000 active;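 active means inhibition above that plate's mean sample inhibition plus 3 SD, cut at about 26% in these data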;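 further: 0% = ATP-challenged DMSO wells and 100% = DMSO wells without ATP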
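Measured by: calcium-sensitive Fluo-8 fluorescence / Test system: CHO parental line / Controls: ATP-challenged DMSO wells low, unchallenged DMSO wells high / Measure: % inhibition / Compound: single nominal dose of 5.6 µM per compound / Replicates: single well per compound, no replicates / Reagent: ATP as calcium-mobilizing challenge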
TAAR1 ag: agonists of human TAAR1; CHO RD-HGA16 TAAR1, Fluo-8 calcium fluorescence; vehicle wells 0%, saturating PEA agonist 100%; activation, % at 3 µM; 0.99% of 360,000 active;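 active means activation above the mean activation of all test compounds in the run plus 3 SD, cut at about 38% in these data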
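Assay system – CHO-derived RD-HGA16 cells with stable Gα16 and human TAAR1 · Compound dosing – one-point dosing at 3 µM (nominal) · Incubation – 17-24 h seeding, 75 min 37 °C dye, 30 min RT · Measured by – kinetic Fluo-8 calcium fluorescence · Control set – DMSO vehicle as 0%, PEA at EC100 as 100% · Repeats – single well for each compound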
An asterisk follows results filed as active; / = not tested or not shown.

SMILES	OX1R antag-1	NTR1 agonist	OX1R antag-2	TAAR1 antagonist	CHO parental Ca	TAAR1 ag
O=C(COC(=O)c1cccc([N+](=O)[O-])c1)c1ccc(OCc2ccccc2)cc1	5.4	2.6	53.2*	-1.9	52.6*	0.5
Cc1ccc(NC(=O)Cn2c(=O)oc3cc(S(=O)(=O)N4CCC(C)CC4)ccc32)cc1C	14.4	-1.0	-8.3	18.0	31.9*	-2.1
NC(=O)c1ccsc1NC(=O)CSc1nc2ccccc2c(=O)n1CCCO	38.9	-0.6	0.0	-2.3	-6.2	9.7
Cc1ccc(OCc2nnc(SCc3nc4ccccc4[nH]3)n2Cc2ccco2)cc1	61.8	0.1	36.3	35.8	32.4*	9.9
C=CCN1C(=Nc2cccnc2)SCC1(O)c1ccc(C)cc1 (stereo not given)	28.9	0.2	18.6	/	36.7*	/
CCOc1ccc(C(=O)NCC(=O)OCCN2C(=O)c3ccccc3C2=O)cc1OCC	14.8	-1.0	-13.4	3.7	-15.7	5.9
CN1CCN(C(=O)/C=C/c2ccc([N+](=O)[O-])cc2)CC1	60.6*	2.4	-7.4	15.0	-9.9	1.4
Brc1ccc2[nH]c3c(N4CCc5ccccc5C4)ncnc3c2c1	13.3	24.0	43.8*	/	47.1*	/
CC(C)C[C@H]1COc2cc(Br)ccc2S(=O)(=O)N1Cc1ccc(Cl)cc1	/	/	/	-17.3	/	3.0
COc1ccc(NC(=O)COC(=O)c2c3c(nc4ccccc24)CCCC3)cc1Cl	75.2*	11.4	14.3	67.2*	-2.2	9.0
CNC[C@@H]1OCc2cnnn2CCCC(=O)N([C@@H](C)CO)C[C@H]1C	/	/	/	-16.3	/	4.9
CCc1cccc(C)c1NC(=O)CSc1ncn[nH]1	-4.5	-3.3	1.6	3.2	29.1*	2.4
O=C(O)c1cnn2c(-c3ccc(F)cc3)ccnc12	23.6	1.8	1.0	-5.5	11.0	8.5
CCOC(=O)c1c(C)[nH]c(C)c1S(=O)(=O)NCc1ccccc1OCC	62.3*	0.5	14.2	-17.1	-3.2	1.9
COCCNC(=O)c1cc(-c2ccccc2)nn1CC1CC(c2cccnc2)=NO1 (stereo not given)	30.5	-2.1	-17.0	20.7	2.8	5.4
O=C(CCSCc1ccccc1F)NCCc1ccccc1	19.3	1.0	-3.4	76.3*	-11.2	39.0*
COc1cc(NC(=O)c2cc3cccc(OC)c3o2)cc(C(=O)Nc2cccc(C(F)(F)F)c2)c1	12.5	6.3	24.3	86.7*	41.9*	21.4
CCCCCc1c(-c2ccccc2OC)ncn1CCc1ccccc1OC	/	/	/	51.1*	/	35.8
O=C(COc1ccccc1Cl)Nc1cccc(S(=O)(=O)N2CCCC2)c1	8.6	1.7	15.9	19.2	-3.1	3.5
COc1cc(OC)c(C(=O)O/N=C(\N)c2cccc(C)c2)cc1OC	36.1*	0.2	-13.7	0.2	-26.0	-0.5
CCOC(=O)Cc1csc(NC(=O)c2ccc([N+](=O)[O-])cc2[N+](=O)[O-])n1	45.1	3.2	-25.0	-18.4	4.9	6.5
Cn1c(CNC(=O)CNC(=O)Cc2ccc(Cl)cc2)cc(=O)n(C)c1=O	-6.2	0.5	16.8	-3.3	6.1	1.4
O=C(N/N=C/c1ccncc1)c1cc2c(ccc3ccccc32)o1	37.5	-0.7	1.1	20.7	-0.5	6.4
O=C(NNC(=O)c1cc(-c2ccco2)nc2ccccc12)c1ccccc1	19.5	-0.7	2.9	49.6*	-17.4	10.2
COc1ccc(S(=O)(=O)N2CCCCCC2)cc1NC(=O)CN1C(=O)NC(C)(c2ccccc2)C1=O (stereo not given)	7.8	2.2	-11.7	47.9	-9.7	9.7
SMILES	OX1R antag-1	NTR1 agonist	OX1R antag-2	TAAR1 antagonist	CHO parental Ca	TAAR1 ag
COc1ccc(OC)c(NC(=O)CSc2nc3n[nH]c(C)c3c(=N)n2-c2cccc(Cl)c2C)c1	18.4	11.3	-13.9	-25.7	0.1	-2.2
CCCNC(=O)c1cc2c(c(-c3cccc(-c4cc5ccccc5o4)c3)n1)[C@H](CCO)N(C(=O)NC(C)C)C2	/	/	/	50.1*	/	5.0
CCOC(=O)N1CCN(C(=O)c2cc(COc3c(F)cccc3F)on2)CC1	30.6	-1.1	-16.2	-17.3	-8.7	-1.4
O=C(COC(=O)c1ccc[n+]([O-])c1)Nc1ccc([N+](=O)[O-])cc1C(F)(F)F	33.0*	2.0	-11.7	13.1	-3.6	8.2
COc1ccc(/C=N/NC(=O)c2ccccc2OC)cc1COc1ccccc1[N+](=O)[O-]	24.5	9.9	-12.2	50.8*	-4.2	1.3
CCCOc1cccc(-c2cc(C(=O)N/N=C/c3cccnc3)c3ccccc3n2)c1	/	5.6	/	53.6*	/	3.5
CN(C)c1ccc(Sc2ccc3nc(N)nc(N)c3c2)cc1	/	/	/	12.0	/	44.2*
CS(=O)(=O)c1ccc(OCCCN2CCC(C(O)(c3ccccc3)c3ccccc3)CC2)cc1	/	/	/	21.9	/	14.2
CCN1/C(=C/c2ccc3cc(C)ccc3[n+]2CC)Sc2ccc3sccc3c21	26.7	-4.0	28.6	/	48.1*	/
O=C(COC(=O)c1cc([N+](=O)[O-])ccc1N1CCOCC1)NC1CCCCC1	52.8*	-0.7	-28.1	-20.0	-19.8	2.0
O=C(CSc1nc2ccc(Cl)cc2[nH]1)NC1CCCc2ccccc21 (stereo not given)	73.2*	6.8	-10.3	47.1	-1.4	4.4
Cc1[nH]n(-c2ccccc2)c(=O)c1C(C[N+](=O)[O-])c1ccccc1Cl (stereo not given)	34.5	2.1	-12.3	-7.2	-14.3	11.0
CC(C)(C)c1ccc(CN(Cc2ccco2)Cc2nnnn2C2CCCC2)cc1	11.9	13.7	-21.5	29.1	48.2*	1.9
O=C(CN(c1cccc([N+](=O)[O-])c1)S(=O)(=O)c1ccccc1)NCc1ccccc1	34.7	-0.4	-16.9	11.7	-19.6	11.1
COc1cc2c(cc1OC)-c1cc3ccc(OC)c(OC)c3c[n+]1CC2	61.7*	-1.3	-12.6	-18.7	-3.2	3.7
CCOc1ccc(Cn2nnc(C(=O)NCc3ccc(OC)cc3)c2N)cc1	15.3	1.9	4.2	12.6	-2.8	49.5*
CCOC(=O)c1sc(NC(=O)c2ccc(Br)o2)cc1C	45.3*	4.4	-25.5	5.6	-19.4	4.6
CCCCC[C@H](C)N1C[C@@H](COCc2ccccc2)Oc2cc(N3CCC[C@H]3C(N)=O)ccc2S1(=O)=O	/	/	/	-32.4	/	38.9*
COc1ccc(OC)c2sc(N3CCc4ccccc4C3)nc12	31.4	8.6	-23.4	-10.6	-30.4	-2.8
O=C(CN1C(=O)c2ccc([N+](=O)[O-])cc2C1=O)NC1CCCCCC1	65.3*	0.6	-11.2	-3.4	-9.2	0.0
Oc1ccccc1C1CCCCC1c1ccccc1 (stereo not given)	-3.9	/	5.8	15.8	22.2	0.8
O=C(CCCn1c(=S)[nH]c2ccccc2c1=O)NCCSCc1ccccc1	17.0	3.4	-13.8	7.3	-5.9	6.6
Cc1cc(Oc2cccc3c2S(=O)(=O)N([C@H](C)c2ccccc2)C[C@@H](COCc2ccccc2)O3)cc(C)c1C	/	/	/	1.8	/	2.9
O=C(Nc1ccc(Cl)c(C(F)(F)F)c1)[C@@H]1CC=C[C@@H]2CCN(C3CC3)C(=O)[C@@H]21	62.2*	-1.3	-10.1	-2.0	-26.9	10.1
CC(=O)Nc1ccc([N+](=O)[O-])cn1	75.7*	0.7	-16.8	9.3	-7.3	0.3

Source: PubChem
